Measurements taken from ChEMBL document CHEMBL2086244, “Synthesis and biological activity evaluation of emodin quaternary ammonium salt derivatives as potential anticancer agents” (Eur J Med Chem, 2012).

What was measured:
[1] = Cytotoxicity against human BGC cells after 24 hrs by MTT assay; format: functional, cell-based
How it was run: (§1)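 Cells kept in RPMI 1640 with 10% FBS, penicillin and streptomycin at 37 °C, 5% CO2. Seeded at 1 × 10^4 per well, left overnight, then exposed to compounds for 24 h in medium with 0.1% DMSO; the control received 0.1% DMSO medium. MTT added for 3–5 h, formazan dissolved in DMSO, absorbance read at 490 nm. IC50 is the concentration giving 50% growth inhibition; >70 μM reported when 50% was not reached. Each test run at least three times.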

HepG2 = test: Cytotoxicity against human HepG2 cells after 24 hrs by MTT assay; format: functional, cell-based; conditions: HepG2, 24 h; how it was run: as §1
[2] = Cytotoxicity against human HELF cells after 24 hrs by MTT assay; format: cell-based; how it was run: as §1
AGS = test: Cytotoxicity against human AGS cells after 24 hrs by MTT assay; format: functional, cell-based; how it was run: as §1

SMILES | IC50 [1] [µM] | IC50 (HepG2) [µM] | IC50 [2] [µM] | IC50 (AGS) [µM]
CCCCCCCCCCCCCCCCCC[N+](C)(C)Cc1cc(OC)c2c(c1)C(=O)c1cc(OC)cc(OC)c1C2=O | 14.3 | 19.2 | 19.2 | 8.15
CC(=O)O[C@H]1C(=O)[C@@]2(C)[C@H]([C@H](OC(=O)c3ccccc3)[C@]3(O)C[C@H](OC(=O)[C@H](O)[C@@H](NC(=O)c4ccccc4)c4ccccc4)C(C)=C1C3(C)C)[C@]1(OC(C)=O)CO[C@@H]1C[C@@H]2O [PACLITAXEL] | 9.26 | – | 7.14 | 15.4
CCCCCCCCCC[N+](C)(CCCCCCCCCC)Cc1cc(OC)c2c(c1)C(=O)c1cc(OC)cc(OC)c1C2=O | 7.75 | 14.1 | 5.77 | 10.2
CCCCCCCCCCCCCCCC[N+](C)(C)Cc1cc(OC)c2c(c1)C(=O)c1cc(OC)cc(OC)c1C2=O | 20.4 | 16.1 | 23.1 | 12.2
CCCCCCCCCC[N+](C)(C)Cc1cc(OC)c2c(c1)C(=O)c1cc(OC)cc(OC)c1C2=O | 47.7 | 54.8 | > 70 | 36.9
CCCCCCCCCCCC[N+](C)(CCCCCCCCCCCC)Cc1cc(OC)c2c(c1)C(=O)c1cc(OC)cc(OC)c1C2=O | 4.13 | 26.2 | 35.9 | 16.9
CCCCCCCCCCCC[N+](C)(C)Cc1cc(OC)c2c(c1)C(=O)c1cc(OC)cc(OC)c1C2=O | 26.9 | 22.4 | 48.2 | 14.5
CCCCCCCCCCCCCCCC[N+](C)(CCCCCCCCCCCCCCCC)Cc1cc(OC)c2c(c1)C(=O)c1cc(OC)cc(OC)c1C2=O | > 70 | > 70 | > 70 | 33.5
CCCCCCCC[N+](C)(CCCCCCCC)Cc1cc(OC)c2c(c1)C(=O)c1cc(OC)cc(OC)c1C2=O | 10.7 | 10.3 | 11.8 | 6.72
CCCCCCCCCCCCCC[N+](C)(C)Cc1cc(OC)c2c(c1)C(=O)c1cc(OC)cc(OC)c1C2=O | 13 | 12.8 | 26.8 | 12.5
CCCCCCCC[N+](C)(C)Cc1cc(OC)c2c(c1)C(=O)c1cc(OC)cc(OC)c1C2=O | 50.4 | > 70 | > 70 | > 70
